{"source": "ChEMBL document CHEMBL4177540", "about": "“Corymbulosins D-H, 2-Hydroxy- and 2-Oxo-clerodane Diterpenes from the Bark of Laetia corymbulosa” (J Nat Prod, 2017)", "type_in_all_cases": "functional, cell-based", "key": {"[1]": {"experiment": "Antiproliferative activity against human KBVIN cells incubated for 72 hrs by SRB assay", "method_in_brief": "(§1)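 Cells in RPMI-1640 with 2 mM L-glutamine, 25 mM HEPES, 10% FBS, streptomycin and penicillin. Seeded at 4,000−12,000 cells per well, then exposed to compound for 72 h. Fixed with 10% trichloroacetic acid, stained with 0.04% SRB, dye taken up in 10 mM Tris base, absorbance read at 515 nm. IC50 is 50% reduction versus untreated cells, from at least three independent experiments run in duplicate.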"}, "[2]": {"system": "A549", "experiment": "Antiproliferative activity against human A549 cells incubated for 72 hrs by SRB assay", "conditions": "A549, 72 h"}, "[3]": {"system": "KB", "experiment": "Antiproliferative activity against human KB cells incubated for 72 hrs by SRB assay"}, "[4]": {"system": "MCF7", "experiment": "Antiproliferative activity against human MCF7 cells incubated for 72 hrs by SRB assay", "conditions": "MCF7, 72 h", "method_in_brief": "as §1"}, "[5]": {"system": "MDA-MB-231", "experiment": "Antiproliferative activity against human MDA-MB-231 cells incubated for 72 hrs by SRB assay", "conditions": "MDA-MB-231, 72 h"}}}
{"compound": "C=CC(=C)CC[C@]1(C)[C@H](C)C[C@H](OC(=O)CCCCCCCCC)[C@@]23C(=C[C@H](O)C[C@@H]12)[C@@H](OC(C)=O)O[C@H]3OC(C)=O", "values": [{"measurement": "IC50", "setting": "[1]", "result": 4.9, "unit": "µM"}, {"measurement": "IC50", "setting": "[2]", "result": 4.7, "unit": "µM"}, {"measurement": "IC50", "setting": "[3]", "result": 5, "unit": "µM"}, {"measurement": "IC50", "setting": "[4]", "result": 5, "unit": "µM"}, {"measurement": "IC50", "setting": "[5]", "result": 5.2, "unit": "µM"}]}
{"compound": "C=CC(=C)CC[C@]1(C)[C@H](C)C[C@H](OC(=O)/C=C\\C=C/CCCCC)[C@@]23C(=C[C@@H](O)C[C@@H]12)[C@@H](OC(C)=O)O[C@H]3OC(C)=O", "values": [{"measurement": "IC50", "setting": "[1]", "result": 4.8, "unit": "µM"}, {"measurement": "IC50", "setting": "[2]", "result": 4.8, "unit": "µM"}, {"measurement": "IC50", "setting": "[3]", "result": 4.9, "unit": "µM"}, {"measurement": "IC50", "setting": "[4]", "result": 5.2, "unit": "µM"}, {"measurement": "IC50", "setting": "[5]", "result": 5.1, "unit": "µM"}]}
{"compound": "C=CC(=C)CC[C@]1(C)[C@H](C)C[C@H](OC(=O)CCCCCCC)[C@@]23C(=C[C@H](O)C[C@@H]12)[C@@H](OC(C)=O)O[C@H]3OC(C)=O", "values": [{"measurement": "IC50", "setting": "[1]", "result": 4.9, "unit": "µM"}, {"measurement": "IC50", "setting": "[2]", "result": 4.7, "unit": "µM"}, {"measurement": "IC50", "setting": "[3]", "result": 5, "unit": "µM"}, {"measurement": "IC50", "setting": "[4]", "result": 4.9, "unit": "µM"}, {"measurement": "IC50", "setting": "[5]", "result": 5.1, "unit": "µM"}]}
{"compound": "C=CC(=C)CC[C@]1(C)[C@H](C)C[C@H](OC(=O)/C=C\\C=C/CCCCC)[C@@]23C(=C[C@H](O)C[C@@H]12)[C@@H](OC(C)=O)O[C@H]3OC(C)=O", "values": [{"measurement": "IC50", "setting": "[1]", "result": 4.9, "unit": "µM"}, {"measurement": "IC50", "setting": "[2]", "result": 4.6, "unit": "µM"}, {"measurement": "IC50", "setting": "[3]", "result": 4.8, "unit": "µM"}, {"measurement": "IC50", "setting": "[4]", "result": 4.8, "unit": "µM"}, {"measurement": "IC50", "setting": "[5]", "result": 4.8, "unit": "µM"}]}
{"compound": "C=CC(=C)CC[C@]1(C)[C@H](C)C[C@H](OC(=O)CCCCCCCCC)[C@@]23C(=C[C@@H](O)C[C@@H]12)[C@@H](OC(C)=O)O[C@H]3OC(C)=O", "values": [{"measurement": "IC50", "setting": "[1]", "result": 4.8, "unit": "µM"}, {"measurement": "IC50", "setting": "[2]", "result": 5.3, "unit": "µM"}, {"measurement": "IC50", "setting": "[3]", "result": 4.5, "unit": "µM"}, {"measurement": "IC50", "setting": "[4]", "result": 5.4, "unit": "µM"}, {"measurement": "IC50", "setting": "[5]", "result": 5.4, "unit": "µM"}]}
{"compound": "C=CC(=C)CC[C@]1(C)[C@H](C)C[C@H](OC(=O)CCCCCCCCC)[C@@]23C(=CC(=O)C[C@@H]12)[C@@H](OC(C)=O)O[C@H]3OC(C)=O", "values": [{"measurement": "IC50", "setting": "[1]", "result": 9.8, "unit": "µM"}, {"measurement": "IC50", "setting": "[2]", "result": "> 10", "unit": "µM"}, {"measurement": "IC50", "setting": "[3]", "result": 5.9, "unit": "µM"}, {"measurement": "IC50", "setting": "[4]", "result": 8.3, "unit": "µM"}, {"measurement": "IC50", "setting": "[5]", "result": "> 10", "unit": "µM"}]}
